pEC50: −log10 of the molar value.
Legend:
Type in all cases: functional, cell-based
[1] = target: T1, Kappa-type opioid receptor (Homo sapiens, UniProt P41145); experiment: Agonist activity at human kappa-type opioid receptor expressed in CHO-K1 cells assessed as inhibition of forskolin-induced cAMP accumulation after 30 mins by luminescence-based assay
Outline: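 CHO-K1 cells stably expressing human κ-opioid receptor, tested in a HitHunter cAMP assay for inhibition of forskolin-induced cAMP accumulation, run per the manufacturer's directions. Compounds were tested up to 50 μM. Emax is expressed relative to salvinorin A, set at 100%. EC50 and Emax are given as means ± SEM of at least 2 independent experiments, each run in triplicate.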

[2] = target: T1, Kappa-type opioid receptor; experiment: Agonist activity at human kappa-type opioid receptor expressed in CHO-K1 cells assessed as inhibition of forskolin-induced cAMP accumulation up to 50 uM after 30 mins by luminescence-based assay
Outline: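 CHO-K1 cells stably expressing human κ-opioid receptor; HitHunter cAMP assay, run per the kit directions, measuring inhibition of forskolin-induced cAMP accumulation. Compounds tested up to 50 μM. Reference agonist sets E_max = 100%. EC₅₀ and E_max given as means ± standard error of the mean from n ≥ 2 independent experiments, each in triplicate.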

[3] = target: T1, Kappa-type opioid receptor; experiment: Agonist activity at human kappa-type opioid receptor expressed in CHO-K1 cells assessed as inhibition of forskolin-induced cAMP accumulation after 30 mins by luminescence-based assay relative to columbin

T1 sequence (P41145 whole entry): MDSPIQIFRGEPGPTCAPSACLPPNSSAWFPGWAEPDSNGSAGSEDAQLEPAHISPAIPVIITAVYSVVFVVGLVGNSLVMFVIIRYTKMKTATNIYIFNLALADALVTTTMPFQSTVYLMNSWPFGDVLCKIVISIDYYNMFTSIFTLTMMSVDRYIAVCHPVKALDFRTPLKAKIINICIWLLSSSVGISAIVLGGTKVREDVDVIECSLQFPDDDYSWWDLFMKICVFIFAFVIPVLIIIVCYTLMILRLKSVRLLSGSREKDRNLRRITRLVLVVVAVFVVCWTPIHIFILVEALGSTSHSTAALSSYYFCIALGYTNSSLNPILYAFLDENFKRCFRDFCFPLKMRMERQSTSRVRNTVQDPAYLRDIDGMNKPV

SMILES | pEC50 [1] | Emax [2] | Emax [1] | fold change (FC) [3]
C[C@@]12C[C@H](c3ccoc3Br)OC(=O)[C@@H]1CC[C@]1(C)[C@H]2[C@H]2C=C[C@]1(O)C(=O)O2 | < 4.30 | 0% | – | –
C[C@@]12C[C@H](c3ccoc3)OC(=O)[C@@H]1CC[C@]1(C)[C@H]2[C@H]2C=C[C@]1(O)C(=O)O2 | < 4.30 | 0% | – | –
CC(=O)O[C@@]12C=C[C@@H](OC1=O)[C@H]1[C@]3(C)C[C@H](c4ccoc4)OC(=O)[C@@H]3CC[C@]12C | 5.10 | – | 100% | > 6.3
CC(=O)O[C@@H]1[C@H]2OC(=O)[C@@](O)([C@@H]1OC(C)=O)[C@]1(C)CC[C@H]3C(=O)O[C@@H](c4ccoc4)C[C@@]3(C)[C@H]21 | < 4.30 | 0% | – | –
C[C@@]12C[C@H](c3ccoc3)OC(=O)[C@@H]1CC[C@]1(C)[C@H]2[C@H]2C=C[C@]1(OC(=O)/C=C/c1ccccc1)C(=O)O2 | 5.22 | – | 100% | > 8.3
C[C@@]12C[C@H](c3ccoc3)OC(=O)[C@@H]1CC[C@]1(C)[C@H]2[C@@H]2OC(=O)[C@@]1(O)[C@H](O)[C@@H]2O | 4.80 | – | 100% | > 3.1
C[C@@]12C[C@H](c3ccoc3Br)OC(=O)[C@@H]1CC[C@]1(C)[C@H]2[C@@H]2OC(=O)[C@@]1(O)[C@@H](Br)[C@@H]2Br | < 4.30 | 0% | – | –
C[C@@]12C[C@H](c3ccoc3)OC(=O)[C@@H]1CC[C@]1(C)[C@H]2[C@H]2CC[C@]1(O)C(=O)O2 | 5.70 | – | 100% | > 25
COCO[C@@]12C=C[C@@H](OC1=O)[C@H]1[C@]3(C)C[C@H](c4ccoc4)OC(=O)[C@@H]3CC[C@]12C | 4.92 | – | 100% | > 4.2
